Measurements from ChEMBL document CHEMBL1131624, “Inhibitors of acyl-CoA:cholesterol O-acyltransferase. 2. Identification and structure-activity relationships of a novel series of N-alkyl-N-(heteroaryl-substituted benzyl)-N'-arylureas” (J Med Chem, 1998).
Calls of active or inactive are those of the source. The calls are words filed in the database; no cut-off is given here.

Legend:
[1] = target: T1, Sterol O-acyltransferase, Soat (Rattus norvegicus) (UniProt Q7TQM4+O70536); experiment: Effective dose to reduce plasma total cholesterol level by 50% of the control value in cholesterol fed rats; assay type: functional
Procedure, shortened: (§1)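 Cholesterol-fed rats given compound orally as a dietary admixture in a cholesterol-enriched diet. Plasma total cholesterol compared with control and reported as percent reduction at the dose, or as ED50, the dose reducing plasma total cholesterol by 50% of the control value.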

[2] = target: O-acyltransferase (Oryctolagus cuniculus, UniProt G1SFD9); experiment: In vitro inhibitory activity against Acyl coenzyme A:cholesterol acyltransferase (ACAT) in rabbit intestinal microsomes; set-up: species or system Intestine
Procedure, shortened: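 Enzyme source was mucosal microsomes from small intestine of cholesterol-fed rabbits, incubated with [1-¹⁴C]oleoyl-CoA (Heider method, minor modifications).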

[3] = organism: Mus musculus; experiment: Compound tested for inhibitory activity of foam cell formation in mouse peritoneal macrophages; assay type: functional
Procedure, shortened: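 Mouse peritoneal macrophages from nonstimulated mice, lavaged with PBS, plated 2 × 10⁶ cells/mL, adhered 2 h, then 18 h in 10% FBS-DMEM. Incubated 4 h at 37 °C with 0.2 mmol/L [1-¹⁴C]oleate–BSA, 30 µg/mL acetylated human LDL and compound (0.1% DMSO). Lipids extracted, TLC-separated, and cholesteryl [¹⁴C]oleate counted. Cell protein also measured. IC50 in nM.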

[4] = test system: Rattus norvegicus; experiment: Compound was evaluated for percent reduction in total cholesterol level at >0.1 mg/kg; assay type: functional; procedure, shortened: as §1
[5] = test system: Rattus norvegicus; experiment: Compound was evaluated for percent reduction in total cholesterol level at >1 mg/kg; inactive; assay type: functional, organism-based; procedure, shortened: as §1
[6] = test system: Rattus norvegicus; experiment: Compound was evaluated for percent reduction in total cholesterol level at >0.32 mg/kg; assay type: functional; procedure, shortened: as §1
[7] = organism: Rattus norvegicus; experiment: Effective dose to reduce plasma total cholesterol level by 50% of the control in cholesterol fed rats; assay type: functional; procedure, shortened: as §1
[8] = test system: Rattus norvegicus; experiment: Compound was evaluated for percent reduction in total cholesterol level at >0.32 mg/kg; Inactive; assay type: functional, organism-based; procedure, shortened: as §1
[9] = target: T1, Sterol O-acyltransferase, Soat (Rattus norvegicus); experiment: Percentage reduction in total cholesterol level at <1 mg/kg; assay type: functional, organism-based; procedure, shortened: as §1
[10] = organism: Rattus norvegicus; experiment: Effective dose to reduce plasma total cholesterol level by 50% of the control value in cholesterol fed rats; Inactive; assay type: functional, organism-based; procedure, shortened: as §1
[11] = test system: Rattus norvegicus; experiment: Compound was evaluated for percent reduction in total cholesterol level at >1 mg/kg; Inactive; assay type: functional, organism-based; procedure, shortened: as §1
[12] = test system: Rattus norvegicus; experiment: Effective dose to reduce plasma total cholesterol level by 50% of the control in cholesterol fed rats when administered by gavage in PEG400 as a vehicle; assay type: functional; settings: po
Procedure, shortened: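 Rats on a cholesterol diet were dosed orally by gavage with compound in PEG400 vehicle. Plasma total cholesterol measured. ED50 is the dose reducing it by 50% of the control value.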

[13] = test system: Rattus norvegicus; experiment: Compound was evaluated for percent reduction in total cholesterol level at >0.1 mg/kg; Inactive; assay type: functional, organism-based; procedure, shortened: as §1
[14] = test system: Rattus norvegicus; experiment: Compound was evaluated for percent reduction in total cholesterol level at <0.32 mg/kg; assay type: functional; procedure, shortened: as §1

Sequence of O-acyltransferase (G1SFD9 1-524): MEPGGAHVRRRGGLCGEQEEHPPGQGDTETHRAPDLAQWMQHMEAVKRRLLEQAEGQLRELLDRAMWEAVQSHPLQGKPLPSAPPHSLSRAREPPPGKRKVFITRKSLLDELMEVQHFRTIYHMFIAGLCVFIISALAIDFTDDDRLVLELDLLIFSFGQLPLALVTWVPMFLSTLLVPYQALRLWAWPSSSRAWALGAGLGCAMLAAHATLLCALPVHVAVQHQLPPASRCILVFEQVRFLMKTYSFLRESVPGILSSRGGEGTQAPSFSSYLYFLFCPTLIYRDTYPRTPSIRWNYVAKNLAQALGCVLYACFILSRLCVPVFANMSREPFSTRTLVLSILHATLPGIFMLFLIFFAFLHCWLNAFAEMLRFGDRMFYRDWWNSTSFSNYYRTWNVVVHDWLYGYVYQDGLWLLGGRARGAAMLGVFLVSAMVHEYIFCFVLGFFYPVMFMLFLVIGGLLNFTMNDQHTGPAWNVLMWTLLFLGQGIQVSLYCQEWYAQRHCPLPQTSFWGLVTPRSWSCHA

Row | Compound | ED50 [1] [mg/kg] | IC50 [2] [nM] | other results
1 | Cc1cc(C)c(NC(=O)N(Cc2cccc(-c3cc[nH]n3)c2)C2CCCCCC2)c(C)c1 | 0.097 | 65 | IC50 [3]: 460 nM
2 | COc1cccc(CN(Cc2cccc(-c3cc[nH]n3)c2)C(=O)Nc2c(SC)cc(C)nc2SC)c1 | > 0.1 | – | Reduction [4]: 13%
3 | Cc1cc(C)c(NC(=O)N(Cc2c[nH]c(-c3ccccc3)n2)C2CCCCCC2)c(C)c1 | > 1 | 750 | Reduction [5]: inactive
4 | CSc1cc(C)nc(SC)c1NC(=O)N(Cc1cccc(-c2cc[nH]n2)c1)C1CCCCCC1 | > 0.32 | 260 | Reduction [6]: 24%
5 | Cc1cc(C)c(NC(=O)N(Cc2ccc(-c3ccccc3)cc2)C2CCCCCC2)c(C)c1 | – | 24 | ED50 [7]: 0.29 mg/kg
6 | Cc1cc(C)c(NC(=O)N(Cc2ccc(-c3ccn(C)n3)cc2)C2CCCCCC2)c(C)c1 | < 1 | 44 | Reduction [8]: inactive; ED50 [7]: > 0.32 mg/kg; Reduction [9]: 88%
7 | CSc1cc(C)nc(SC)c1NC(=O)N(Cc1ccc(-c2cnn(C)c2)cc1)C1CCCCCC1 | > 0.1 | – | ED50 [10]: inactive
8 | Cc1cc(C)c(NC(=O)N(Cc2ccc(-n3cccn3)cc2)C2CCCCCC2)c(C)c1 | > 1 | 70 | Reduction [11]: inactive
9 | CSc1cc(C)nc(SC)c1NC(=O)N(Cc1ccccc1)Cc1ccc(-c2cnn(C)c2)cc1 | > 0.1 | – | Reduction [4]: 29%
10 | O=C(Nc1c(F)cc(F)cc1F)N(Cc1cccc(-c2cc[nH]n2)c1)C1CCCCCC1 | 0.062 | 22 | ED50 [12]: 0.79 mg/kg; IC50 [3]: 580 nM
11 | CSc1cc(C)nc(SC)c1NC(=O)N(Cc1cccc(-c2cnn(C)c2)c1)C1CCCCCC1 | > 0.1 | – | Reduction [4]: 44%
12 | CC(C)c1cccc(C(C)C)c1OC(=O)NS(=O)(=O)Oc1c(C(C)C)cccc1C(C)C | 0.61 | 4000 | IC50 [3]: 55000 nM
13 | O=C(Nc1c(F)cc(F)cc1F)N(Cc1ccc(-c2ccsc2)cc1)C1CCCCCC1 | > 1 | 23 | Reduction [11]: inactive
14 | CSc1cc(C)nc(SC)c1NC(=O)N(Cc1ccccc1)Cc1cccc(-c2cnn(C)c2)c1 | > 0.1 | – | Reduction [4]: 43%
15 | CSc1cc(C)nc(SC)c1NC(=O)N(Cc1ccccc1)Cc1ccc(-c2ccn(C)n2)cc1 | > 0.32 | 29 | Reduction [13]: inactive
16 | Cc1cc(C)c(NC(=O)N(Cc2ccc(-c3nnc(C)o3)cc2)C2CCCCCC2)c(C)c1 | > 0.32 | 27 | Reduction [6]: 37%
17 | CSc1cc(C)nc(SC)c1NC(=O)N(CCc1ccccc1)Cc1cccc(-c2cc[nH]n2)c1 | > 0.1 | – | ED50 [10]: inactive
18 | CSc1cc(C)nc(SC)c1NC(=O)N(Cc1ccccc1)Cc1ccc(-c2ccnn2C)cc1 | < 0.32 | 27 | Reduction [14]: 86%
19 | COc1ccccc1CN(Cc1cccc(-c2cc[nH]n2)c1)C(=O)Nc1c(SC)cc(C)nc1SC | > 0.1 | – | ED50 [10]: inactive
20 | CN(C)c1ccc(CN(Cc2cccc(-c3cc[nH]n3)c2)C(=O)Nc2c(F)cc(F)cc2F)cc1 | < 0.32 | 12 | Reduction [14]: 68%
